Test results taken from ChEMBL document CHEMBL4325889, “Natural products hybrids: 3,5,4'-Trimethoxystilbene-5,6,7-trimethoxyflavone chimeric analogs as potential cytotoxic agents against diverse human cancer cells” (Eur J Med Chem, 2019).

Key:
Type in all cases: functional
NCI/ADR-RES = assay: Growth inhibition of human NCI/ADR-RES cells at 10 uM after 48 hrs by SRB assay relative to control; conditions: read-out: GI
Procedure, shortened: (§1)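 Screened at the National Cancer Institute by the standard NCI protocol using the sulforhodamine B assay, which measures cellular protein. Single dose of 10 µM. Result is percent growth inhibition; values above 100% mean cell number fell below the initial population. Values are the average of duplicates.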

BT-549 = assay: Growth inhibition of human BT549 cells at 10 uM after 48 hrs by SRB assay relative to control; conditions: BT-549, 48 h, read-out: GI; procedure, shortened: as §1
HCC 2998 = assay: Growth inhibition of human HCC2998 cells at 10 uM after 48 hrs by SRB assay relative to control; conditions: HCC 2998, 48 h, read-out: GI; procedure, shortened: as §1
COLO 205 = assay: Growth inhibition of human COLO205 cells at 10 uM after 48 hrs by SRB assay relative to control; conditions: COLO 205, 48 h, read-out: GI; procedure, shortened: as §1
K562 = assay: Growth inhibition of human K562 cells at 10 uM after 48 hrs by SRB assay relative to control; conditions: K562, 48 h, read-out: GI; procedure, shortened: as §1
NCI-H23 = assay: Growth inhibition of human NCI-H23 cells at 10 uM after 48 hrs by SRB assay relative to control; conditions: NCI-H23, 48 h, read-out: GI; procedure, shortened: as §1
SF-295 = assay: Growth inhibition of human SF295 cells at 10 uM after 48 hrs by SRB assay relative to control; conditions: SF-295, 48 h, read-out: GI; procedure, shortened: as §1
RPMI-8226 = assay: Growth inhibition of human RPMI8226 cells at 10 uM after 48 hrs by SRB assay relative to control; conditions: RPMI-8226, 48 h, read-out: GI; procedure, shortened: as §1
LOX IMVI = assay: Growth inhibition of human LOXIMVI cells at 10 uM after 48 hrs by SRB assay relative to control; conditions: read-out: GI; procedure, shortened: as §1
PC-3 = assay: Growth inhibition of human PC3 cells at 10 uM after 48 hrs by SRB assay relative to control; conditions: PC-3, 48 h, read-out: GI; procedure, shortened: as §1
Malme-3M = assay: Growth inhibition of human MALME-3M cells at 10 uM after 48 hrs by SRB assay relative to control; conditions: read-out: GI; procedure, shortened: as §1
OVCAR-4 = assay: Growth inhibition of human OVCAR4 cells at 10 uM after 48 hrs by SRB assay relative to control; conditions: OVCAR-4, 48 h, read-out: GI; procedure, shortened: as §1
UO-31 = assay: Growth inhibition of human UO31 cells at 10 uM after 48 hrs by SRB assay relative to control; conditions: UO-31, 48 h, read-out: GI
Procedure, shortened: (§2)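 NCI screen against its human cancer cell line panel by the standard NCI protocol, SRB protein stain. Single dose of 10 μM. Percent growth inhibition versus control; values above 100% mean the cell population fell below the starting number. Each value is the mean of duplicates.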

DU-145 = assay: Growth inhibition of human DU145 cells at 10 uM after 48 hrs by SRB assay relative to control; conditions: DU-145, 48 h, read-out: GI; procedure, shortened: as §1
786-0 = assay: Growth inhibition of human 786-0 cells at 10 uM after 48 hrs by SRB assay relative to control; conditions: 786-0, 48 h, read-out: GI; procedure, shortened: as §1
Hs-578T = assay: Growth inhibition of human Hs 578T cells at 10 uM after 48 hrs by SRB assay relative to control; conditions: read-out: GI; procedure, shortened: as §1
TK-10 = assay: Growth inhibition of human TK10 cells at 10 uM after 48 hrs by SRB assay relative to control; conditions: TK-10, 48 h, read-out: GI; procedure, shortened: as §2
MOLT-4 = assay: Growth inhibition of human MOLT4 cells at 10 uM after 48 hrs by SRB assay relative to control; conditions: MOLT-4, 48 h, read-out: GI; procedure, shortened: as §1
SK-MEL-28 = assay: Growth inhibition of human SK-MEL-28 cells at 10 uM after 48 hrs by SRB assay relative to control; conditions: SK-MEL-28, 48 h, read-out: GI; procedure, shortened: as §1
NCI-H460 = assay: Growth inhibition of human NCI-H460 cells at 10 uM after 48 hrs by SRB assay relative to control; conditions: NCI-H460, 48 h, read-out: GI; procedure, shortened: as §1
RXF 393 = assay: Growth inhibition of human RXF393 cells at 10 uM after 48 hrs by SRB assay relative to control; conditions: RXF 393, 48 h, read-out: GI; procedure, shortened: as §1
NCI-H322M = assay: Growth inhibition of human NCI-H322M cells at 10 uM after 48 hrs by SRB assay relative to control; conditions: read-out: GI; procedure, shortened: as §1
CCRF-CEM = assay: Growth inhibition of human CCRF-CEM cells at 10 uM after 48 hrs by SRB assay relative to control; conditions: read-out: GI; procedure, shortened: as §1
MCF7 = assay: Growth inhibition of human MCF7 cells at 10 uM after 48 hrs by SRB assay relative to control; conditions: MCF7, 48 h, read-out: GI; procedure, shortened: as §1
HL-60(TB) = assay: Growth inhibition of human HL-60(TB) cells at 10 uM after 48 hrs by SRB assay relative to control; conditions: HL-60, 48 h, read-out: GI
Procedure, shortened: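 Run at NCI under its standard single-dose protocol against a leukemia cell panel. Cells were exposed to 10 µM; growth was read by sulforhodamine B staining of cellular protein and expressed as % growth inhibition versus untreated control. Values above 100% mean the cell population fell below the starting count (cytocidal). Each value is the average of duplicates.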

SNB-75 = assay: Growth inhibition of human SNB75 cells at 10 uM after 48 hrs by SRB assay relative to control; conditions: SNB-75, 48 h, read-out: GI; procedure, shortened: as §2
A549 = assay: Growth inhibition of human A549 cells at 10 uM after 48 hrs by SRB assay relative to control; conditions: A549, 48 h, read-out: GI; procedure, shortened: as §1
SN12C = assay: Growth inhibition of human SN12C cells at 10 uM after 48 hrs by SRB assay relative to control; conditions: read-out: GI; procedure, shortened: as §1
HOP-62 = assay: Growth inhibition of human HOP62 cells at 10 uM after 48 hrs by SRB assay relative to control; conditions: HOP-62, 48 h, read-out: GI; procedure, shortened: as §1
NCI-H522 = assay: Growth inhibition of human NCI-H522 cells at 10 uM after 48 hrs by SRB assay relative to control; conditions: NCI-H522, 48 h, read-out: GI; procedure, shortened: as §1
MDA-MB-435 = assay: Growth inhibition of human MDA-MB-435 cells at 10 uM after 48 hrs by SRB assay relative to control; conditions: MDA-MB-435, 48 h, read-out: GI; procedure, shortened: as §1
NCI-H226 = assay: Growth inhibition of human NCI-H226 cells at 10 uM after 48 hrs by SRB assay relative to control; conditions: NCI-H226, 48 h, read-out: GI; procedure, shortened: as §1
UACC-257 = assay: Growth inhibition of human UACC257 cells at 10 uM after 48 hrs by SRB assay relative to control; conditions: UACC-257, 48 h, read-out: GI; procedure, shortened: as §2
SF-539 = assay: Growth inhibition of human SF539 cells at 10 uM after 48 hrs by SRB assay relative to control; conditions: SF-539, 48 h, read-out: GI; procedure, shortened: as §1

Compound | inhibition of growth at 10 µM (NCI/ADR-RES) | inhibition of growth at 10 µM (BT-549) | inhibition of growth at 10 µM (HCC 2998) | inhibition of growth at 10 µM (COLO 205) | inhibition of growth at 10 µM (K562) | inhibition of growth at 10 µM (NCI-H23) | inhibition of growth at 10 µM (SF-295) | inhibition of growth at 10 µM (RPMI-8226) | inhibition of growth at 10 µM (LOX IMVI) | inhibition of growth at 10 µM (PC-3) | inhibition of growth at 10 µM (Malme-3M) | inhibition of growth at 10 µM (OVCAR-4) | inhibition of growth at 10 µM (UO-31) | inhibition of growth at 10 µM (DU-145) | inhibition of growth at 10 µM (786-0) | inhibition of growth at 10 µM (Hs-578T) | inhibition of growth at 10 µM (TK-10) | inhibition of growth at 10 µM (MOLT-4) | inhibition of growth at 10 µM (SK-MEL-28) | inhibition of growth at 10 µM (NCI-H460) | other results
COc1ccccc1NC(=O)c1cccc(-c2cc(=O)c3c(O)c(OC)c(OC)cc3o2)c1 | 19.8% | 10.8% | -2.45% | -7.01% | 22.1% | 13.9% | 10.8% | 45.4% | 16.7% | 25.1% | 5.55% | 3.74% | 30% | 5.49% | 9.66% | 3.9% | 14.1% | 27.9% | 5.62% | -3.83% | inhibition of growth at 10 µM (RXF 393): 21.8%; inhibition of growth at 10 µM (NCI-H322M): 1.56%; inhibition of growth at 10 µM (CCRF-CEM): 39.8%; inhibition of growth at 10 µM (MCF7): 7.54%; inhibition of growth at 10 µM (HL-60(TB)): 9.41%; inhibition of growth at 10 µM (SNB-75): 13%; inhibition of growth at 10 µM (A549): 18.5%; inhibition of growth at 10 µM (SN12C): 5.99%; inhibition of growth at 10 µM (HOP-62): 0.21%; inhibition of growth at 10 µM (NCI-H522): 26.6%; inhibition of growth at 10 µM (MDA-MB-435): 2.77%; inhibition of growth at 10 µM (NCI-H226): 23.9%; inhibition of growth at 10 µM (UACC-257): 1.19%; inhibition of growth at 10 µM (SF-539): 6.01%
COc1cc2oc(-c3cccc(C(=O)Nc4ccccc4)c3)cc(=O)c2c(OC)c1OC | 18.2% | 24.2% | 1.29% | 2.76% | 29.6% | 7.79% | 4.34% | 59.4% | 33% | 29% | 12.5% | 1.91% | 35.6% | 12.2% | 7.46% | 8% | 8.98% | 43.2% | 8.31% | 11.2% | inhibition of growth at 10 µM (RXF 393): 24.9%; inhibition of growth at 10 µM (NCI-H322M): 17.7%; inhibition of growth at 10 µM (CCRF-CEM): 35.1%; inhibition of growth at 10 µM (MCF7): 7.49%; inhibition of growth at 10 µM (HL-60(TB)): 12.7%; inhibition of growth at 10 µM (SNB-75): 7.02%; inhibition of growth at 10 µM (A549): 16.7%; inhibition of growth at 10 µM (SN12C): 27.3%; inhibition of growth at 10 µM (HOP-62): 13.7%; inhibition of growth at 10 µM (NCI-H522): 21.9%; inhibition of growth at 10 µM (MDA-MB-435): 8.87%; inhibition of growth at 10 µM (NCI-H226): 12.7%; inhibition of growth at 10 µM (UACC-257): 5.48%; inhibition of growth at 10 µM (SF-539): 19.8%
